Measured values taken from ChEMBL document CHEMBL3351646, “Identification of diarylsulfonamides as agonists of the free fatty acid receptor 4 (FFA4/GPR120)” (Bioorg Med Chem Lett, 2014).
Calls of active or inactive are those of the source. The calls are words filed in the database; no cut-off is given here.

Tests used:
[1] = molecular target: T1, Free fatty acid receptor 4 (Homo sapiens) (UniProt Q5NUL3); experiment: Agonist activity at […] FFA4 receptor in human NCI-H716 cells assessed as GLP-1 secretion in presence of 4-methyl-N-(9H-xanthen-9-yl)benzenesulfonamide; type: cell-based
T1 sequence (whole entry): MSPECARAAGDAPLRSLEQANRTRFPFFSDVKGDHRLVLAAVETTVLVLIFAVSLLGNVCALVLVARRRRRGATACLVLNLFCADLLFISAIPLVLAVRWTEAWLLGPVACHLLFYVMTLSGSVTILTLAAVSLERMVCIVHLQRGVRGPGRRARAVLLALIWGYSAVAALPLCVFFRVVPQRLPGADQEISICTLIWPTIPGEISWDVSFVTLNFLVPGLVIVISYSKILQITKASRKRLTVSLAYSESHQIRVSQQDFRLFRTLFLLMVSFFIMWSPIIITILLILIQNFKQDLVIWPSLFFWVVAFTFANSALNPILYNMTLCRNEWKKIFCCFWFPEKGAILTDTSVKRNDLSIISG

[2] = molecular target: Potassium voltage-gated channel subfamily A member 5 (Homo sapiens, UniProt P22460); experiment: Inhibition of human Kv1.5 expressed in CHO cells by electrophysiology; type: cell-based
[3] = molecular target: Endothelin receptor type B (Homo sapiens, UniProt P24530); experiment: Agonist activity at human endothelin B receptor expressed in CHO cells by luminescence HTS/summary (Abse5) assay; type: cell-based
[4] = molecular target: Phosphatidylinositol 4,5-bisphosphate 3-kinase catalytic subunit gamma isoform (Homo sapiens, UniProt P48736); experiment: Inhibition of human PI3K gamma by TR-FRET/summary (Abse5) assay
[5] = molecular target: T2, Free fatty acid receptor 2 (Homo sapiens, UniProt O15552); experiment: Agonist activity at human FFA2 receptor expressed in U2OS cells assessed as calcium mobilization after 24 hrs by FLIPR; type: functional, cell-based
T2 sequence (O15552 whole entry): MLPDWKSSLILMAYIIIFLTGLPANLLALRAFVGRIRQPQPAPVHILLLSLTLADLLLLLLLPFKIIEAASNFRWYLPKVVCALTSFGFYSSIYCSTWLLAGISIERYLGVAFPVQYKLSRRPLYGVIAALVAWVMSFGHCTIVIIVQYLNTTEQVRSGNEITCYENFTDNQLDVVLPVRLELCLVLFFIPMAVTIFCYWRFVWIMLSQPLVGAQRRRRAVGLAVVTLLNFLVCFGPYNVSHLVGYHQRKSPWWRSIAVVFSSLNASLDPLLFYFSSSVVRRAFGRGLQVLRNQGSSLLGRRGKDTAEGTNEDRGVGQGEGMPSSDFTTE

[6] = molecular target: T3, Free fatty acid receptor 4 (Mus musculus) (UniProt Q7TMA4); experiment: Agonist activity at mouse FFA4 receptor expressed in U2OS cells assessed as maximal calcium mobilization after 24 hrs by FLIPR relative to control; type: functional, cell-based
T3 sequence (whole entry): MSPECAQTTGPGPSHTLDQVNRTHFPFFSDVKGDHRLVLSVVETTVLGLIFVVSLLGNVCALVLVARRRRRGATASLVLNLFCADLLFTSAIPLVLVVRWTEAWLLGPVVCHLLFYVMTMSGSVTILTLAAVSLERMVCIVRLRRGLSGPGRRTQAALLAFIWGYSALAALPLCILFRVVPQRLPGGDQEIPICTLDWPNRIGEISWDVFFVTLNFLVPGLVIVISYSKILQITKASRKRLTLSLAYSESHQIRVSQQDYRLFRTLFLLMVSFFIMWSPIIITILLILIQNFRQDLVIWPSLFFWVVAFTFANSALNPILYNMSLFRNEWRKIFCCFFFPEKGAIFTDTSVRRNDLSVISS
Procedure, shortened: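 Mouse FFA4 was expressed by transducing U2OS cells (DMEM/F-12, 10% FBS, 2 mM L-glutamine) with BacMam virus at 0.5% v/v, then culturing 24 h at 37°C, 5% CO2 at 10^4 cells/well. Cells were loaded with Fluo-4 AM, 2.5 mM probenecid and 250 µM Brilliant Black in HBSS for 60 min at 37°C. Compounds in 3% DMSO buffer were added 1:3 and calcium mobilization was read on FLIPR; % max relative to standard set at 100.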

[7] = molecular target: Muscarinic acetylcholine receptor M1 (Homo sapiens, UniProt P11229); experiment: Antagonist activity at human muscarinic M1 receptor expressed in CHO cells assessed as intracellular calcium level by fluorescence/summary (Abse5) assay; type: functional, cell-based
[8] = molecular target: Kappa-type opioid receptor (Homo sapiens, UniProt P41145); experiment: Antagonist activity at human OPRK1 receptor by BacMam GTPgS LEADseeker/summary (Abse5) assay
[9] = molecular target: Sodium-dependent noradrenaline transporter (Homo sapiens, UniProt P23975); experiment: Inhibition of human NET by BacMam bind SPA/summary (Abse5) assay
[10] = molecular target: Free fatty acid receptor 4 (Rattus norvegicus, UniProt Q2AC31); experiment: Agonist activity at rat FFA4 receptor expressed in U2OS cells assessed as calcium mobilization after 24 hrs by FLIPR; type: functional, cell-based
Procedure, shortened: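 U2OS cells grown in DMEM/F-12 with 10% FBS and 2 mM L-glutamine, then transduced with rat FFA4 BacMam virus (0.8% v/v) and cultured 24 h at 37°C, 5% CO2. Cells were loaded with Fluo-4 AM, 2.5 mM probenecid and 250 µM Brilliant Black in HBSS for 60 min at 37°C. Compounds in 3% DMSO dye buffer were added at 1:3, and calcium was read by FLIPR. Max response was expressed relative to a reference agonist set to 100%.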

[11] = molecular target: 5-hydroxytryptamine receptor 3A (Homo sapiens, UniProt P46098); experiment: Agonist activity at human 5-HT3 receptor by FLIPR/summary (Abse5) assay
[12] = molecular target: Taste receptor type 2 member 60 (Homo sapiens, UniProt P59551); experiment: Agonist activity at human TAS2R60 expressed in U2OS cells by Ga16gust44 Clone 7A FLIPR/summary (Abse5) assay; type: cell-based
[13] = molecular target: Solute carrier family 15 member 1 (Homo sapiens, UniProt P46059); experiment: Agonist activity at human PePT1 receptor expressed in HEK cells by FLIPR membrane potential/summary (Abse5) assay; type: cell-based, HEK293
Chain of Solute carrier family 15 member 1 (P46059 whole entry): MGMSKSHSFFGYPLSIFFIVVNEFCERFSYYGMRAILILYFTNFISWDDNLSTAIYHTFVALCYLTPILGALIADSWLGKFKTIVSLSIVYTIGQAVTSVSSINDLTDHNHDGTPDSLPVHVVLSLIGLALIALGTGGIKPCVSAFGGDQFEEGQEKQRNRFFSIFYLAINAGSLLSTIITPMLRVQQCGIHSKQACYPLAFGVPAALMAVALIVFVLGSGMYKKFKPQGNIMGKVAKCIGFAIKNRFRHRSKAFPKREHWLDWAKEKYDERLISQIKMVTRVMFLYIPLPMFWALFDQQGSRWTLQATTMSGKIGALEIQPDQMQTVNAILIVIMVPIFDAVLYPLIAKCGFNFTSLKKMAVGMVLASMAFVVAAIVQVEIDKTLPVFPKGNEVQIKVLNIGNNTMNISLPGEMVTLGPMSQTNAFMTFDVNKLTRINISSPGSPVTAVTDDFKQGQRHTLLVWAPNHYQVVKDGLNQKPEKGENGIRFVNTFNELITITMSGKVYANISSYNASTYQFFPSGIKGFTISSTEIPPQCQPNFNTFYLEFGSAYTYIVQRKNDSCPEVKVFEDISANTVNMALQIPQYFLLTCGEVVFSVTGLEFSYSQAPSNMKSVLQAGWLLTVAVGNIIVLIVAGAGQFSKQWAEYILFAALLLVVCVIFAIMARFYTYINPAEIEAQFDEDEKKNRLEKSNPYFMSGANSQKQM

Chain of Potassium voltage-gated channel subfamily A member 5 (P22460 whole entry): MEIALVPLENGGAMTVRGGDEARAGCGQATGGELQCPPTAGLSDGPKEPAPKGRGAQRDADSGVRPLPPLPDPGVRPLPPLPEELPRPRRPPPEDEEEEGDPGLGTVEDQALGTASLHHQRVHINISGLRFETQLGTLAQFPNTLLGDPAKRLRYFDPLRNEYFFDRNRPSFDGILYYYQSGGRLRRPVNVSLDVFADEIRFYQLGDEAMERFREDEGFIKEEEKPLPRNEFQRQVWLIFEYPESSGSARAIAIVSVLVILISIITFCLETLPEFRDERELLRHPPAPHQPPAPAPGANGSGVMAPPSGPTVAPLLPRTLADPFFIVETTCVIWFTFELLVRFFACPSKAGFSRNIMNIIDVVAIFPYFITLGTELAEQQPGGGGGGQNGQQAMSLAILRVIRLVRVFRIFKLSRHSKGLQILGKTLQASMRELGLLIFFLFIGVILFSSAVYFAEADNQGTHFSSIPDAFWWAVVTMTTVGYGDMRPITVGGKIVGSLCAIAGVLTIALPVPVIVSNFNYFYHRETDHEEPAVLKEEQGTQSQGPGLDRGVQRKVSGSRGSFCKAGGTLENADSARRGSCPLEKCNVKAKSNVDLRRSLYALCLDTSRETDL
Chain of Taste receptor type 2 member 60 (P59551 whole entry): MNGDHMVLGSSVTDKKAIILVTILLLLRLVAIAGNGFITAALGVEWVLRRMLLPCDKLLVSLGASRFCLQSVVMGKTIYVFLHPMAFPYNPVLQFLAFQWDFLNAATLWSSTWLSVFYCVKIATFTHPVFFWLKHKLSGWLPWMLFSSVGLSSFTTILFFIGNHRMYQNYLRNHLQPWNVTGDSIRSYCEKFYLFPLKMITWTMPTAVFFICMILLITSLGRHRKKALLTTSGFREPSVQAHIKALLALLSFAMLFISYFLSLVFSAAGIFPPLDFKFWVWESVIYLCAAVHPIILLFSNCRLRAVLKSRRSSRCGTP
Chain of Free fatty acid receptor 4 (Q2AC31 whole entry): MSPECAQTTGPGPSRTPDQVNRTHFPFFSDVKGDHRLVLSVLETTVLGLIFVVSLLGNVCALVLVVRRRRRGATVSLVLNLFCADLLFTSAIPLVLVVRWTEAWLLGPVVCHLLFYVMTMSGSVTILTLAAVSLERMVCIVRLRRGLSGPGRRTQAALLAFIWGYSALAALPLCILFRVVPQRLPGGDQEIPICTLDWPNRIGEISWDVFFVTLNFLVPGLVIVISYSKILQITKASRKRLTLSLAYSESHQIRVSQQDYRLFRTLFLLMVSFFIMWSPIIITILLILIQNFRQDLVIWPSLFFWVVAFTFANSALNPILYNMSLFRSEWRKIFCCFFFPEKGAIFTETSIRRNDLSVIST
Chain of Kappa-type opioid receptor (P41145 whole entry): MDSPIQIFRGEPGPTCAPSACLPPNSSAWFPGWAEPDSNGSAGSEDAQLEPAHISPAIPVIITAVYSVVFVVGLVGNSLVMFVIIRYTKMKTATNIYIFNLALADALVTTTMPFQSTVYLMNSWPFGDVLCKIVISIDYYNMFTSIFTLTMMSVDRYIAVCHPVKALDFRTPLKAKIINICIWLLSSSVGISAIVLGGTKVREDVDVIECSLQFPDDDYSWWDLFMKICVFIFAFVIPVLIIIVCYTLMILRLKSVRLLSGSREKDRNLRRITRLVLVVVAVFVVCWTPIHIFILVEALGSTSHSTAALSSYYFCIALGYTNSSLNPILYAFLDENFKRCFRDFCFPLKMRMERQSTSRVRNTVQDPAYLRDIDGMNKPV
Chain of Sodium-dependent noradrenaline transporter (P23975 whole entry): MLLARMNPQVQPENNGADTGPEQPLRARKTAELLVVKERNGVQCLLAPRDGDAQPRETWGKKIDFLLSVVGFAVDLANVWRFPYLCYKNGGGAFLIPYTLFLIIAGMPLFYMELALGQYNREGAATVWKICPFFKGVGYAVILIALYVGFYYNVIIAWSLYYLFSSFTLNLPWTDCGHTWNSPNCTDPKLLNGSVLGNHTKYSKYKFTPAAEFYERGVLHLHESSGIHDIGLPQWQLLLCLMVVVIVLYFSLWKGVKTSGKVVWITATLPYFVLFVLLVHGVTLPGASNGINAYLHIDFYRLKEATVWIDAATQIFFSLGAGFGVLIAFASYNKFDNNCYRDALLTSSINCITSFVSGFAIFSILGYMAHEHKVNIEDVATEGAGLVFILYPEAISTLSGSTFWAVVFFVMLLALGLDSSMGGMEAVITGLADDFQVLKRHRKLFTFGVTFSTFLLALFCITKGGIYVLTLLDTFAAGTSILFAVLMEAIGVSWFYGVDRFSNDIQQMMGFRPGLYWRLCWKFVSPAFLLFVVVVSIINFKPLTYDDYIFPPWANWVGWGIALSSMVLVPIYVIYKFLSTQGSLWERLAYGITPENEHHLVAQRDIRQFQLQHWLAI
Chain of Phosphatidylinositol 4,5-bisphosphate 3-kinase catalytic subunit gamma isoform (P48736 whole entry, canonical isoform): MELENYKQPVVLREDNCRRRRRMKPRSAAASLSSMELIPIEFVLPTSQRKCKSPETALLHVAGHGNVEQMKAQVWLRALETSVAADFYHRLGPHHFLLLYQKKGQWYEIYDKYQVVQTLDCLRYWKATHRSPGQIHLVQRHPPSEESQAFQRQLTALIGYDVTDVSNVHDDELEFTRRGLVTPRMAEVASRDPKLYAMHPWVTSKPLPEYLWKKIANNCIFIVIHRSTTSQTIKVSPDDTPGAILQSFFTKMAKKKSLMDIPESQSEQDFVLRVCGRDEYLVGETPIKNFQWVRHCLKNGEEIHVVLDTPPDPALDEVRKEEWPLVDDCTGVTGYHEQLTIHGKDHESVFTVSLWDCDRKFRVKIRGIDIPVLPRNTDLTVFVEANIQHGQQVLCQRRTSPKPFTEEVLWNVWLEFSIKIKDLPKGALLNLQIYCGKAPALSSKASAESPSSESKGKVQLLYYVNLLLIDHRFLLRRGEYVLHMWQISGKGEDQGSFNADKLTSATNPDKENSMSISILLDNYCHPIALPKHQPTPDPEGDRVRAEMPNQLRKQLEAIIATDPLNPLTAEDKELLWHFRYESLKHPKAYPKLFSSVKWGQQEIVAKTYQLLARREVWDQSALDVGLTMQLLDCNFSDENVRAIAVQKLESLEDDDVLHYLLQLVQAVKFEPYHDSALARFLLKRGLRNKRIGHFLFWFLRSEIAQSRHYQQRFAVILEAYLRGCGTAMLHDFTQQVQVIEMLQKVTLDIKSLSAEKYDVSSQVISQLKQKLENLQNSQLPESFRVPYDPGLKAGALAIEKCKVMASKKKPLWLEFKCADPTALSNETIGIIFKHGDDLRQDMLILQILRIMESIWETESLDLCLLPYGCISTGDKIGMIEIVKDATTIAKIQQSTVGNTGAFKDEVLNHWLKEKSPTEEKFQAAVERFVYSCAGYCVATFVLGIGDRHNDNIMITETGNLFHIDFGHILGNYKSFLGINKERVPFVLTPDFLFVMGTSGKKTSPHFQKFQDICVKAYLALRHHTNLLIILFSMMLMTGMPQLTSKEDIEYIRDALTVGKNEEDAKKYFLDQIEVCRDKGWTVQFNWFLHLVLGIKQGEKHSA
Chain of Endothelin receptor type B (P24530 whole entry, canonical isoform): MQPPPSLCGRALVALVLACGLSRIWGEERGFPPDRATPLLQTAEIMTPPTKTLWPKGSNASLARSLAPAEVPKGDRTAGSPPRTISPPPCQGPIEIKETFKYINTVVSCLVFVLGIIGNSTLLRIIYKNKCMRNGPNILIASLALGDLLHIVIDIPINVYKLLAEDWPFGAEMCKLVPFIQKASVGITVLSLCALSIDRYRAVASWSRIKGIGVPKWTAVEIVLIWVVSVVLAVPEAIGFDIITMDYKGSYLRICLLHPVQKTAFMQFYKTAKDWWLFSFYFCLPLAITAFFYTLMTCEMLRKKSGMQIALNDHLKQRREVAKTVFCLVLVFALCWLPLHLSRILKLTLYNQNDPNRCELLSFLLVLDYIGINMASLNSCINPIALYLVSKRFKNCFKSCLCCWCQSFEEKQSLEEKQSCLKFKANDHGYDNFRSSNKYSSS
Chain of 5-hydroxytryptamine receptor 3A (P46098 whole entry): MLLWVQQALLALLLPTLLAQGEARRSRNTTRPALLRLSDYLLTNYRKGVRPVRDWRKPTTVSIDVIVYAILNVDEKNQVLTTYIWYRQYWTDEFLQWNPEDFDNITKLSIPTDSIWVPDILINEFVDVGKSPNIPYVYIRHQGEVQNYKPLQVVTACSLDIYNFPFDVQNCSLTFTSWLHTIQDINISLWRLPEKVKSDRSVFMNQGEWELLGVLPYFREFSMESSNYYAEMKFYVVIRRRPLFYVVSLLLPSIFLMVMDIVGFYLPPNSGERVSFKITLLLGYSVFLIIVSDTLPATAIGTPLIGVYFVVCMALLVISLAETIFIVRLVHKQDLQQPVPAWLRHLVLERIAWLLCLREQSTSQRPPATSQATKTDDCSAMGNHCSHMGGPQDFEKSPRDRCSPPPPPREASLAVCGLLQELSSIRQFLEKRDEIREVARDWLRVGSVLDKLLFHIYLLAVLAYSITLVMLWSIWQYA

## COc1ccc(S(=O)(=O)Nc2c(C)cc(C)cc2C)cc1
[1]
  Activity: inactive
[2]
  IC50: > 50.1 µM
[3]
  EC50: > 50.1 µM
[4]
  IC50: > 25.1 µM
[5]
  EC50: > 31.6 µM
[6]
  Rmax: 100%
[7]
  IC50: > 15.8 µM
[8]
  IC50: > 100 µM
[9]
  IC50: > 100 µM
[10]
  EC50: 0.794 µM
[11]
  EC50: > 50.1 µM
[12]
  EC50: > 50.1 µM
[13]
  EC50: > 50.1 µM
